Results reported in ChEMBL document CHEMBL4138168, “Design and synthesis of novel thiobarbituric acid derivatives targeting both wild-type and BRAF-mutated melanoma cells” (Eur J Med Chem, 2018).
Calls of active or inactive are those of the source. No cut-off for these calls is given here.

Legend:
[1] = system: CHL-1; assay: Antiproliferative activity against human CHL-1 cells harboring wild type BRAF after 48 hrs by MTT assay; type: functional, cell-based; settings: CHL-1, 48 h
Procedure, shortened: (§1)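 3,000 cells per well, grown at 37 °C (DMEM with 10% FBS and penicillin/streptomycin; HCT116 in McCoy's 5A). Cells exposed in triplicate to 0.5–25 μM compound for 48 h. MTT (5 mg/mL PBS stock) added for 3 h, formazan dissolved in DMSO, OD read at 570 nm minus 630 nm background. IC50 from non-linear regression of two independent experiments.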

[2] = system: UACC-903; assay: Induction of apoptosis in human UACC-903 cells harboring BRAF mutant assessed as apoptotic dead cells level at 25 uM after 24 hrs by AAD dye containing caspase 3/7 activity assay (reference value: 3%); type: functional
[3] = system: CHL-1; assay: Induction of apoptosis in human CHL-1 cells harboring wild type BRAF assessed as increase in dead cells at 25 uM after 24 hrs by Calcein-AM/ethidium bromide staining-based fluorescence assay (reference value: 2%); type: functional
[4] = system: MCF7; assay: Cytotoxicity against human MCF7 cells assessed as cell viability at 25 uM after 48 hrs by MTT assay relative to control; type: functional; settings: MCF7, 48 h, read-out: Activity
Procedure, shortened: (§2)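 MTT viability at a single 25 μM dose, 48 h, 3,000 cells/well. MCF10A normal breast epithelial cells were kept in MEGM mammary epithelial medium; the cancer lines were in DMEM with 10% FBS, 37 °C. OD at 570 nm with 630 nm background, expressed relative to control.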

[5] = system: UACC-903; assay: Induction of apoptosis in human UACC-903 cells harboring BRAF mutant assessed as increase in dead cells at 50 uM after 24 hrs by Calcein-AM/ethidium bromide staining-based fluorescence assay (reference value: 3%); type: functional
[6] = system: CHL-1; assay: Induction of apoptosis in human CHL-1 cells harboring wild type BRAF assessed as decrease in Bcl-xL level at 5 to 25 uM after 24 hrs by Western blot analysis; type: functional, cell-based
Procedure, shortened: (§3)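 2 × 10^6 cells treated with the indicated concentrations for 24 h. Whole-cell lysates run on SDS-PAGE, transferred to PVDF, probed with antibodies against apoptosis/survival proteins, and detected by enhanced chemiluminescence.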

[7] = Selectivity ratio of cytotoxicity against human MCF10A cells to cytotoxicity against human MDA-MB-231 cells; type: toxicity, cell-based; settings: MCF10A cells versus MDA-MB-231 cells
[8] = system: UACC-903; assay: Induction of apoptosis in human UACC-903 cells harboring BRAF mutant assessed as increase in phosphorylated Bcl-2 level at 5 to 25 uM after 24 hrs by Western blot analysis; type: functional, cell-based; procedure, shortened: as §3
[9] = Antiproliferative activity against human A375M cells after 48 hrs by MTT assay; type: functional, cell-based; procedure, shortened: as §1
[10] = system: UACC-903; assay: Induction of apoptosis in human UACC-903 cells harboring BRAF mutant assessed as late apoptotic cells at 5 uM after 24 hrs by Annexin V/7-AAD staining-based assay (reference value: 1.56%); type: functional
[11] = system: UACC-903; assay: Induction of apoptosis in human UACC-903 cells harboring BRAF mutant assessed as late apoptotic cells at 25 uM after 24 hrs by Annexin V/7-AAD staining-based assay (reference value: 1.56%); type: functional
[12] = system: UACC-903; assay: Induction of apoptosis in human UACC-903 cells harboring BRAF mutant assessed as dead cells level at 5 uM after 24 hrs by AAD dye containing caspase 3/7 activity assay (reference value: 0.06%); type: functional
[13] = system: UACC-903; assay: Induction of apoptosis in human UACC-903 cells harboring BRAF mutant assessed as increase in dead cells at 25 uM after 24 hrs by Calcein-AM/ethidium bromide staining-based fluorescence assay (reference value: 3%); type: functional
[14] = Cytotoxicity against human MCF10A cells assessed as cell viability at 25 uM after 48 hrs by MTT assay relative to control; type: cell-based, MCF-10A; settings: read-out: Activity; procedure, shortened: as §2
[15] = system: UACC-903; assay: Induction of apoptosis in human UACC-903 cells harboring BRAF mutant assessed as necrotic cells at 25 uM after 24 hrs by Annexin V/7-AAD staining-based assay (reference value: 0.12%); type: functional
[16] = system: CHL-1; assay: Induction of apoptosis in human CHL-1 cells harboring wild type BRAF assessed as increase in dead cells at 50 uM after 24 hrs by Calcein-AM/ethidium bromide staining-based fluorescence assay (reference value: 2%); type: functional
[17] = system: PANC-1; assay: Antiproliferative activity against human PANC1 cells after 48 hrs by MTT assay; type: functional, cell-based; settings: PANC-1, 48 h; procedure, shortened: as §1
[18] = system: UACC-903; assay: Antiproliferative activity against human UACC-903 cells harboring BRAF mutant after 48 hrs by MTT assay; type: functional, cell-based; settings: UACC-903, 48 h; procedure, shortened: as §1
[19] = system: UACC-903; assay: Induction of apoptosis in human UACC-903 cells harboring BRAF mutant assessed as early apoptotic cells at 25 uM after 24 hrs by Annexin V/7-AAD staining-based assay (reference value: 2.68%); type: functional
[20] = system: UACC-903; assay: Induction of apoptosis in human UACC-903 cells harboring BRAF mutant assessed as live cells level at 5 uM after 24 hrs by AAD dye containing caspase 3/7 activity assay (reference value: 90.06%); type: functional
[21] = system: UACC-903; assay: Induction of apoptosis in human UACC-903 cells harboring BRAF mutant assessed as viable cells at 5 uM after 24 hrs by Annexin V/7-AAD staining-based assay (reference value: 95.64%); type: functional; settings: UACC-903, 24 h, read-out: Activity
[22] = system: UACC-903; assay: Induction of apoptosis in human UACC-903 cells harboring BRAF mutant assessed as decrease in Bcl-xL level at 5 to 25 uM after 24 hrs by Western blot analysis; type: functional, cell-based; procedure, shortened: as §3
[23] = system: UACC-903; assay: Cytotoxicity against human UACC-903 cells assessed as cell viability at 25 uM after 48 hrs by MTT assay relative to control; type: functional, cell-based; settings: UACC-903, 48 h
Procedure, shortened: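 MCF10A normal breast epithelial cells were kept in MEGM mammary epithelial medium; the cancer lines were in DMEM with 10% FBS, 37 °C. OD at 570 nm with 630 nm background, expressed relative to control.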

[24] = system: UACC-903; assay: Induction of apoptosis in human UACC-903 cells harboring BRAF mutant assessed as necrotic cells at 5 uM after 24 hrs by Annexin V/7-AAD staining-based assay (reference value: 0.12%); type: functional
[25] = Antiproliferative activity against human 1205 Lu cells after 48 hrs by MTT assay; type: functional, cell-based; procedure, shortened: as §1
[26] = Selectivity ratio of cytotoxicity against human MCF10A cells to IC50 for human UACC-903 cells harboring BRAF mutant; type: toxicity, cell-based; settings: MCF10A cells versus UACC-903 cells harboring BRAF mutant
[27] = system: CHL-1; assay: Induction of apoptosis in human CHL-1 cells harboring wild type BRAF assessed as […] in cleaved PARP level at 5 to 25 uM after 24 hrs by Western blot analysis; type: functional, cell-based; procedure, shortened: as §3
[28] = system: CHL-1; assay: Induction of apoptosis in human CHL-1 cells harboring wild type BRAF assessed as increase in phosphorylated Bcl-2 level at 5 to 25 uM after 24 hrs by Western blot analysis; type: functional, cell-based; procedure, shortened: as §3
[29] = system: HCT-116; assay: Antiproliferative activity against human HCT116 cells after 48 hrs by MTT assay; type: functional, cell-based; settings: HCT-116, 48 h; procedure, shortened: as §1
[30] = system: UACC-903; assay: Induction of apoptosis in human UACC-903 cells harboring BRAF mutant assessed as decrease in survivin level at 5 to 25 uM after 24 hrs by Western blot analysis; type: functional, cell-based; procedure, shortened: as §3

Compound | IC50 [1] [µM] | Activity [2] [%] | Activity [3] [%] | viability at 25 µM [4] [%] | Activity [5] [%] | Activity [6] | selectivity ratio [7] | Activity [8] | IC50 [9] [µM] | Activity [10] [%] | Activity [11] [%] | Activity [12] [%] | Activity [13] | viability at 48 h, 25 µM [14] [%] | Activity [15] [%] | Activity [16] [%] | IC50 [17] [µM] | IC50 [18] [µM] | Activity [19] [%] | Activity [20] [%] | other results
O=C1NC(=S)NC(=O)C1=C/C=C/c1cccs1 | 7.2 | 43.88 | 65 | 20 to 30 | 85 | Active | 2 | Active | 10.6 | 3.14 | 40.54 | 0.32 | 70% | 60 | 3.42 | 98 | 19.1 | 8.1 | 30.28 | 90.28 | viability at 5 µM [21]: 91.3%; Activity [22]: Active; IC50 [23]: 4 µM; Activity [24]: 0.4%; IC50 [25]: 12.4 µM; selectivity ratio [26]: 3; Activity [27]: Active; Activity [28]: Active; IC50 [29]: 7.7 µM; Activity [30]: Active
O=C1NC(=S)N(c2ccccc2)C(=O)/C1=C/C=C/c1cccs1 | 6.5 | 24.1 | 5 | 20 to 30 | 45 | Active | 2 | Active | 14.8 | 3.18 | 44.28 | 0.18 | 15 - 25% | 60 | 5.31 | 40 | 8.3 | 7.6 | 21.04 | 87.26 | viability at 5 µM [21]: 92.6%; Activity [22]: Active; IC50 [23]: 3.8 µM; Activity [24]: 0.54%; IC50 [25]: 13.5 µM; selectivity ratio [26]: 3; Activity [27]: Active; Activity [28]: Active; IC50 [29]: 2.4 µM; Activity [30]: Active
